Calls of active or inactive are those of the source. No cut-off for these calls is given here.
What was measured:
Cannabinoid receptor 2 = Cannabinoid receptor 2 (Homo sapiens, UniProt P34972); assay: Displacement of [3H]CP55940 from human CB2 receptor expressed in human HEK293 cells; format: cell-based
Method in brief: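 Membranes from HEK-293 cells stably expressing human CB1 or CB2. Compounds displacing >50% at 10 μM got curves at 1–1000 nM. Ki from IC50 via Cheng–Prusoff. Three experiments in duplicate. SI = Ki CB2/Ki CB1.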

Cannabinoid receptor 1 [1] = biological target: T1, Cannabinoid receptor 1 (Homo sapiens, UniProt P21554); assay: Displacement of [3H]CP55940 from human CB1 receptor expressed in human HEK293 cells; format: cell-based
T1 sequence (P21554 whole entry): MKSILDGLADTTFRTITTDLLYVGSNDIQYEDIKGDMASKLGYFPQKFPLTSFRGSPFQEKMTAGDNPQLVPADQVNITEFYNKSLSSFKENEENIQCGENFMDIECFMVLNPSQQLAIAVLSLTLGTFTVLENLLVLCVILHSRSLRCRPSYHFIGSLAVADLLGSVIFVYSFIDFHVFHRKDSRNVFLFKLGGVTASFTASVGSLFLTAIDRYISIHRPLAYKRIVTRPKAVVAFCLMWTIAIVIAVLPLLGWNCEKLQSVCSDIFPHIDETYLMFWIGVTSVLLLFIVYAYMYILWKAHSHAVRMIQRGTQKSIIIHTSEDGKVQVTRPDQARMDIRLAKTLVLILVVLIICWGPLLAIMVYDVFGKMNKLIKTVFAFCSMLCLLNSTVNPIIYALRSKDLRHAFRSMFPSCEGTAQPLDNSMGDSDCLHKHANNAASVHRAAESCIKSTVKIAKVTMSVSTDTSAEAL

Cannabinoid receptor 1 [2] = biological target: T1, Cannabinoid receptor 1; assay: Agonist activity at human CB1 receptor expressed in CHO cells assessed as induction of [35S]GTPgammaS binding after 60 mins by liquid scintillation counting; format: functional, cell-based
Method in brief: (§1)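 [35S]GTPγS binding in buffer of 50 mM Tris-HCl, 50 mM Tris-base, 5 mM MgCl2, 1 mM EDTA, 100 mM NaCl, 1 mM DTT, 0.1% BSA with 0.1 nM [35S]GTPγS and 30 μM GDP. Mouse whole brain membranes (5 μg/well) were preincubated 30 min at 30 °C with adenosine deaminase. CHO-hCB1 membranes were used at 50 μg/well. Test range 1 nM–10 μM. Incubation 60 min at 30 °C, filtration, scintillation counting. Nonspecific binding taken with 30 μM GTPγS. Net stimulation = agonist minus basal. EC50/Emax by sigmoid nonlinear regression.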

[3] = biological target: Cannabinoid receptor 1 (Mus musculus) (UniProt P47746); assay: Agonist activity at MF1 mouse brain CB1 receptor assessed as induction of [35S]GTPgammaS binding after 60 mins by liquid scintillation counting relative to cannabinoid receptor agonist CP55940; format: functional, tissue-based; method in brief: as §1
Chain of Cannabinoid receptor 1 (Mus musculus) (P47746 whole entry): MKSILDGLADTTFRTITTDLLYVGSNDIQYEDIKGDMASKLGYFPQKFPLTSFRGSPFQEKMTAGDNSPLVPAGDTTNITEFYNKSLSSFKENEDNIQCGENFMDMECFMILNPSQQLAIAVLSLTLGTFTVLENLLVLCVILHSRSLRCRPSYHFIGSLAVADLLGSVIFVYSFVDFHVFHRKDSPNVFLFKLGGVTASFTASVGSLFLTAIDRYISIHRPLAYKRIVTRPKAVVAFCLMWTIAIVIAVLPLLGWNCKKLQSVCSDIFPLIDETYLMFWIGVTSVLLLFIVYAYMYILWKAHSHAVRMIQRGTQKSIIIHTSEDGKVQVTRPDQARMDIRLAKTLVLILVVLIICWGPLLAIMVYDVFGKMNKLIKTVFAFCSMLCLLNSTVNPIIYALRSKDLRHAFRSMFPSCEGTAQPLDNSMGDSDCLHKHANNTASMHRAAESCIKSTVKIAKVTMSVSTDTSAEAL

Cannabinoid receptor 1 [4] = biological target: Cannabinoid receptor 1 (Mus musculus, UniProt P47746); assay: Agonist activity at MF1 mouse brain CB1 receptor assessed as induction of [35S]GTPgammaS binding after 60 mins by liquid scintillation counting; format: functional, tissue-based; method in brief: as §1
Chain of Cannabinoid receptor 1 (Mus musculus, UniProt P47746) (P47746 whole entry): as above

Plasma [5] = assay: Metabolic stability of the compound in human plasma assessed as plasma esterase-mediated compound hydrolysis at 100 uM from 15 to 120 mins by reverse-phase LC-MS analysis; format: ADME, cell-free
Method in brief: (§2)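 Citrated human plasma, or water as control, spiked to final 1 × 10⁻⁴ or 2 × 10⁻⁴ M. Incubated at 37 °C for 0, 15, 30, 60, 120 min, stopped with acetonitrile, centrifuged. Supernatant run by reverse-phase LC (C8, methanol/water 92/8) with UV 254 nm and positive-ion MS. Triplicates. AUC(0–120 min) compared by Student's t test.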

Plasma [6] = assay: Metabolic stability of the compound in human plasma assessed as plasma esterase-mediated compound hydrolysis at 200 uM from 15 to 120 mins by reverse-phase LC-MS analysis; format: ADME, cell-free; method in brief: as §2
[7] = Chemical stability of the compound in biological buffer at 2.1 mM at 30 degC after 90 mins by LC-MS/MS analysis; format: physicochemical; conditions: 1.5 h, 2100 µM
Method in brief: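 DMSO solution (2.1 mM stock) diluted in GTPγS binding buffer and incubated 90 min at 30 °C. Samples taken at 60 and 90 min and analysed by LC–ESI triple-quadrupole MS (positive mode, C18, acetonitrile/0.1% formic acid gradient) for hydrolysis products.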

CYP3A4 = assay: Metabolic stability assessed as compound remaining at 1 uM after 1 hr by LC-MS analysis in presence of human CYP3A4 and NADPH; format: ADME; conditions: human CYP3A4 enzyme, read-out: Stability
Method in brief: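 Recombinant human CYP3A4 at 20 pmol/mL (0.1–0.2 mg/mL protein). Substrate final 1 μM, 0.25% organic solvent. Run with NADPH regenerating system or phosphate buffer instead. Incubated 1 h at 37 °C, stopped with acetonitrile. Percent remaining by MS.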

Cannabinoid receptor 1 [8] = biological target: T1, Cannabinoid receptor 1; assay: Antagonist activity at human CB1 receptor expressed in CHO cells assessed as inhibition of CP55940-induced [35S]GTPgammaS binding after 60 mins by liquid scintillation counting; format: functional, cell-based
Homo sapiens = species: Homo sapiens; assay: Selectivity index, ratio of Ki for human CB2 receptor to Ki for human CB1 receptor
Method in brief: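 Membranes from HEK-293 cells stably expressing human CB1 or CB2. […] Preliminary screen at 5, 10, 25 μM. Compounds displacing >50% at 10 μM got curves at 1–1000 nM. Ki from IC50 via Cheng–Prusoff. Three experiments in duplicate. SI = Ki CB2/Ki CB1.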

[9] = biological target: Cannabinoid receptor 1 (Mus musculus) (UniProt P47746); assay: Antagonist activity at MF1 mouse brain CB1 receptor assessed as inhibition of CP55940-induced [35S]GTPgammaS binding at 100 nM after 60 mins by liquid scintillation counting; format: functional
Method in brief: (§3)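 Same [35S]GTPγS assay on mouse whole brain membranes (5 μg/well, adenosine deaminase-preincubated). 0.1 nM [35S]GTPγS, 30 μM GDP. Single concentration of test compound, 1 μM or 100 nM, against a log concentration-response curve of CP-55940. Incubation 60 min at 30 °C. Read by filtration and liquid scintillation counting.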

[10] = biological target: Cannabinoid receptor 1 (Mus musculus) (UniProt P47746); assay: Antagonist activity at MF1 mouse brain CB1 receptor assessed as inhibition of CP55940-induced [35S]GTPgammaS binding at 1 uM after 60 mins by liquid scintillation counting; format: functional; method in brief: as §3

Chain of Cannabinoid receptor 2 (P34972 whole entry): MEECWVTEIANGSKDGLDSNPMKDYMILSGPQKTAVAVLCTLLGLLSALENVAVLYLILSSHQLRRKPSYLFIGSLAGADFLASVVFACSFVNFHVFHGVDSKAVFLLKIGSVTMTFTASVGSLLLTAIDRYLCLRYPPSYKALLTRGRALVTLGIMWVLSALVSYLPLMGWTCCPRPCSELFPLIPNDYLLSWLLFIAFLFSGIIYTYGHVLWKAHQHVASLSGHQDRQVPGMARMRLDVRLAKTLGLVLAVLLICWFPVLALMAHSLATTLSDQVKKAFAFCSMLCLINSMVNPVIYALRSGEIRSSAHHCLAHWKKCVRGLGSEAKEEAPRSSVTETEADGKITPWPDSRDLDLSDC

| Structure (SMILES) | Ki (Cannabinoid receptor 2) [nM] | Ki (Cannabinoid receptor 1 [1]) [nM] | further results |
| --- | --- | --- | --- |
| CCCCCCC(C)(C)c1cc(O)cc(OCCCCCCCCCCCC(=O)OC(CO)CO)c1 | 800 | 2710 |  |
| CCCCCCC(C)(C)c1cc(O)cc(OCCCCCCCCCCC(=O)OC(CO)CO)c1 | 790 | 10 | Activity (Cannabinoid receptor 1 [2]): inactive; Emax [3]: 14.7%; EC50 (Cannabinoid receptor 1 [4]): 6.3 nM; Stability (Plasma [5]): Stable; Stability (Plasma [6]): Stable; Stability [7]: Stable; remaining at 1 h, 1 µM (CYP3A4): 24%; Activity (Cannabinoid receptor 1 [8]): inactive; Ratio Ki (Homo sapiens): 88; Activity [9]: inactive |
| CCCCCCc1ccc(O)cc1OCCCCCCCC(=O)OC(CO)CO | 1800 | 800 |  |
| CCCCCc1cc(O)cc(OCCCCCCCC(=O)OC(CO)CO)c1 | 7870 | 5600 |  |
| CCCCCc1cc(O)cc(OCCCCCCCCCCOC(CO)CO)c1 | > 10000 | > 10000 |  |
| CCCCCCC(C)(C)c1ccc([C@@H]2C[C@H](O)CC[C@H]2CCCO)c(O)c1 [CP-55940] |  |  | Emax [3]: 104%; EC50 (Cannabinoid receptor 1 [4]): 42 nM |
| CCCCCc1cc(O)cc(OCCCCCCOC(CO)CO)c1 | 910 | 430 |  |
| CCCCCCC(C)(C)c1cc(O)cc(OCCCCCCCCCCCCOC(CO)CO)c1 | 1670 | 1040 |  |
| CCCCCCc1ccc(O)cc1OCCCCCCCCCCC(=O)OCC(O)CO (stereo not given) | 4820 | > 10000 |  |
| CCCCCCC(C)(C)c1cc(O)cc(OCCCCCCCCCCC(=O)OCC(O)CO)c1 (stereo not given) | 310 | > 10000 |  |
| CCCCCCc1ccc(OCCCCCCCCCCOC(CO)CO)cc1O | 2390 | > 10000 |  |
| CCCCCCc1ccc(OCCCCCCOC(CO)CO)cc1O | 1130 | > 10000 |  |
| CCCCCc1cc(O)cc(OCCCCCCCCCCC(=O)OC(CO)CO)c1 | 870 | 5600 |  |
| CCCCCCc1ccc(O)cc1OCCCCCCCCCCC(=O)OC(CO)CO | 1800 | 60 | Activity (Cannabinoid receptor 1 [2]): inactive; Activity [10]: inactive; Emax [3]: 11.4%; EC50 (Cannabinoid receptor 1 [4]): 78.4 nM; Activity (Cannabinoid receptor 1 [8]): inactive; Ratio Ki (Homo sapiens): 32 |
| CCCCCCC(C)(C)c1cc(O)cc(OCCCCCCCCCCOC(CO)CO)c1 | 380 | 2940 |  |
| CCCCCc1cc(O)cc(OCCCCCCCCOC(CO)CO)c1 | 1160 | 1860 |  |
| CCCCCCc1ccc(OCCCCCCCC(=O)OC(CO)CO)cc1O | 7870 | > 10000 |  |
| CCCCCCc1ccc(OCCCCCCCCCCC(=O)OC(CO)CO)cc1O | 7870 | > 10000 |  |
| CCCCC/C=C\C/C=C\C/C=C\C/C=C\CCCCOC(CO)CO | > 3000 | 20 |  |
| CCCCCc1cc(O)cc(OCCCCCCCCCCC(=O)OCC(O)CO)c1 (stereo not given) | 7910 | > 10000 |  |
| CCCCCCc1ccc(OCCCCCCCCCCC(=O)OCC(O)CO)cc1O (stereo not given) | 10400 | > 10000 |  |
| CCCCCc1cc(O)cc(OCCCCCCCCCCCCOC(CO)CO)c1 | > 10000 | 3780 |  |
| CCCCCCC(C)(C)c1cc(O)cc(OCCCCCCCC(=O)OC(CO)CO)c1 | 790 | 1120 |  |
| CCCCCCC(C)(C)c1cc(O)cc(OCCCCCCOC(CO)CO)c1 | 190 |  |  |
| CCCCCCC(C)(C)c1cc(O)cc(OCCCCCCCCOC(CO)CO)c1 | 110 | 270 |  |

Source: ChEMBL document CHEMBL1921750 (J Med Chem, 2011)
